Experimental findings from ChEMBL document CHEMBL4382248, “Optimization of a 1,3,4-oxadiazole series for inhibition of Ca2+/calmodulin-stimulated activity of adenylyl cyclases 1 and 8 for the treatment of chronic pain” (Eur J Med Chem, 2019) are described below.

Common to all, as to format: cell-based
A short description of data set [1]: Cytotoxicity against HEK293 cells expressing human AC1 at 30 uM preincubated for 30 mins followed by A23187 stimulation and measured after 1 hr by CellTiter-Glo luminescent cell viability assay relative to control. The conditions noted are these: HEK293 cells expressing human AC1, read-out: Activity. In short, it runs like this:
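Cytotoxicity in HEK lines stably expressing AC1 or AC8: single 30 µM dose, 90 min incubation. Viability was read by luminescent ATP reporter as % of DMSO-treated (100%) and Triton-X-treated (0%) controls.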
On the technique in general: ATP-based viability assays read luminescence as a measure of living cells.

Data set [2] addresses Adenylate cyclase type 8 (Homo sapiens, UniProt P40145). Nature of the data set: Inhibition of human AC8 expressed in HEK293 cells assessed as decrease in A23187-stimulated cAMP accumulation at 30 uM preincubated for 30 mins followed by A23187 stimulation and measured after 1 hr by fluorescence assay relative to control. Summed up:
(§1)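 HEK cells stably expressing AC1 or AC8; Ca2+/calmodulin-stimulated cAMP accumulation measured. Dose-response curves began at 30 µM. […] Values are the mean and SEM of three independent experiments.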
For orientation: cAMP levels reflect the balance of adenylyl cyclase and phosphodiesterase activity.

For data set [3], the species on record is Homo sapiens. Nature of the data set: Selectivity ratio of IC50 for human AC8 expressed in HEK293 cells to IC50 for human AC1 expressed in HEK293 cells.
In data set [4] the target is Adenylate cyclase type 1 (Homo sapiens, UniProt Q08828). Nature of the data set: Inhibition of human AC1 expressed in HEK293 cells assessed as decrease in A23187-stimulated cAMP accumulation preincubated for 30 mins followed by A23187 stimulation and measured after 1 hr by fluorescence assay. Summed up: as §1
Sequence of Adenylate cyclase type 1 (Q08828 whole entry): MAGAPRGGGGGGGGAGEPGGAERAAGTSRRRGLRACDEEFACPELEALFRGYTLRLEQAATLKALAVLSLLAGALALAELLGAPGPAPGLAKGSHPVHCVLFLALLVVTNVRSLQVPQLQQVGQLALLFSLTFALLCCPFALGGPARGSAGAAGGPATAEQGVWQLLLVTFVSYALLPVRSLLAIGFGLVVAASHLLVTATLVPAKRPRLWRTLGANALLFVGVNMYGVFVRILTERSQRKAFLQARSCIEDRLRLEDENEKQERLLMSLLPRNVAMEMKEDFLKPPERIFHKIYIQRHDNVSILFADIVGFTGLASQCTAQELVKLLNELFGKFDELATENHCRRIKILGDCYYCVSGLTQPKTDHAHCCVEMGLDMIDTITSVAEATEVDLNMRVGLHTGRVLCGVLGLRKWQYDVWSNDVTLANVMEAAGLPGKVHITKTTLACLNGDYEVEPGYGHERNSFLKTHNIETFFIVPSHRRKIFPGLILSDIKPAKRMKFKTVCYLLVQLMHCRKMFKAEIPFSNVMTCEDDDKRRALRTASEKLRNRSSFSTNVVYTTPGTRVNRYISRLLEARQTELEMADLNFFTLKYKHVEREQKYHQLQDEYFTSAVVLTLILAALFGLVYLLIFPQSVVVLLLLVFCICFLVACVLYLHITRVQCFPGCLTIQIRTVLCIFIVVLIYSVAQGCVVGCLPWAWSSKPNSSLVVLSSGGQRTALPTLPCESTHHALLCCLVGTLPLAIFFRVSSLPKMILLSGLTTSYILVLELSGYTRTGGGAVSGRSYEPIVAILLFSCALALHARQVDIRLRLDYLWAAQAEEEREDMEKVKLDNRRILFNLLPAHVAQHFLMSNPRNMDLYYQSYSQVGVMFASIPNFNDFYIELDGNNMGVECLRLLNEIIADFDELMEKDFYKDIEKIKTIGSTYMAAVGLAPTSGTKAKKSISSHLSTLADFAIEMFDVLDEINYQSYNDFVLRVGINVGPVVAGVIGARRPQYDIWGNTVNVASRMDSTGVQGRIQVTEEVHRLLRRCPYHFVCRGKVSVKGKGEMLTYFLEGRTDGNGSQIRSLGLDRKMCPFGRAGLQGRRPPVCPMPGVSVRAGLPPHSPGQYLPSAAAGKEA

Sequence of Adenylate cyclase type 8 (P40145 whole entry): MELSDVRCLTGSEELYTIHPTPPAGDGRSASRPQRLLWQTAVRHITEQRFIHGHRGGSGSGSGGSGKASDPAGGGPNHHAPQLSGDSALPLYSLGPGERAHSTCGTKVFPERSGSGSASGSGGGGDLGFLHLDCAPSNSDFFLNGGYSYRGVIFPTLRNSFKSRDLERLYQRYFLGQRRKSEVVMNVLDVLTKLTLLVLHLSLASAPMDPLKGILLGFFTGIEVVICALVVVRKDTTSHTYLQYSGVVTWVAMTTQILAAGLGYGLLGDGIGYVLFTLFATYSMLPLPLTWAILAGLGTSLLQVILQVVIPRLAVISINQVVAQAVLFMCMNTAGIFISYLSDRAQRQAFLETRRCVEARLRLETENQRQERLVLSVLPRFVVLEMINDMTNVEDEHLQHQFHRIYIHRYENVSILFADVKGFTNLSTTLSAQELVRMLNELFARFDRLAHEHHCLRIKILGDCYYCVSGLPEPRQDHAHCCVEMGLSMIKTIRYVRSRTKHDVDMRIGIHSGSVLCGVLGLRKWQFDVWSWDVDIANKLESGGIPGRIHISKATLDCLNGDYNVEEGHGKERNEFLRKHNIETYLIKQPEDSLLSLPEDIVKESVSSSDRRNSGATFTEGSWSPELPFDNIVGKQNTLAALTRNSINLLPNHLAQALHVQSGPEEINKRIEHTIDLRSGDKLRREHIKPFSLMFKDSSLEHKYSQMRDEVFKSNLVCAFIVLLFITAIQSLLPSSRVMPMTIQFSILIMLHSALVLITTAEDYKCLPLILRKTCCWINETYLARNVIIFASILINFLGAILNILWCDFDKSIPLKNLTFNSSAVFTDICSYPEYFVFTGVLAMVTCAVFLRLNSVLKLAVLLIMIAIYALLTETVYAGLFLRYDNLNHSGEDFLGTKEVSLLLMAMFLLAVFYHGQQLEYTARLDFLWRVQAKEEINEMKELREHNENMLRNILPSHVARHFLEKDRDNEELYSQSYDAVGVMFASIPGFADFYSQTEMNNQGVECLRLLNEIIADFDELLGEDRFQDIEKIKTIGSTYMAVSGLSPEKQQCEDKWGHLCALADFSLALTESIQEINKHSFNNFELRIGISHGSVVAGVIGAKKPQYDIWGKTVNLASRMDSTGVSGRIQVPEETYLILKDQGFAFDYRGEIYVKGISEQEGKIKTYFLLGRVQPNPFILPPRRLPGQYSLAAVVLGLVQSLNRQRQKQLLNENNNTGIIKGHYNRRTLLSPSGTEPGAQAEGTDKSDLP

As to `O=C(Nc1nnc(-c2ccc(F)cc2)o1)c1ccc(F)cc1`, the viability at 1 h, 30 µM in data set [1] stood at 100%. For the same compound, the inhibition in data set [2] worked out at 14%.

As to `COc1ccc(C(=O)Nc2nnc(-c3ccc4c(c3)CCCC4)o2)cc1`, in data set [1], the viability at 1 h, 30 µM was 118 to 121%. The inhibition in data set [2] turned out to be 34%. Moreover, the Ratio IC50 in data set [3] is > 4.7.

With `O=C(Nc1nnc(-c2ccc(F)cc2)o1)c1ccccc1`, the viability at 1 h, 30 µM in data set [1] came out at 87%. The inhibition in data set [2] was found to be 8%.

As for `CC(C)Oc1ccc(C(=O)Nc2nnc(-c3cccs3)o2)cc1`, the viability at 1 h, 30 µM in data set [1] was in the range of 73 to 81%. The inhibition in data set [2] fell in the range of 24 to 35%.

On to `O=C(Nc1nnc(-c2ccc(F)cc2)o1)c1ccc(S(=O)(=O)N2CCCCC2)cc1`, for which the IC50 in data set [4] stood at 16 µM. The viability at 1 h, 30 µM in data set [1] is 119%. For the same compound, the inhibition in data set [2] was determined as 38%.

In the case of `O=C(Nc1nnc(-c2ccc(F)cc2)o1)c1ccc(Br)cc1`, the viability at 1 h, 30 µM in data set [1] came out at 103%. Besides, the inhibition in data set [2] was determined as 33%.

Consider `COc1cccc(C(=O)Nc2nnc(-c3ccc4c(c3)OCCO4)o2)c1`, for which the viability at 1 h, 30 µM in data set [1] turned out to be 103%. For the same compound, the inhibition in data set [2] was found to be 18%.

For the compound `Cc1ccc(C(=O)Nc2nnc(-c3ccc(F)cc3)o2)cc1C`, the viability at 1 h, 30 µM in data set [1] is 95%. Also, the inhibition in data set [2] is 42%.

In the case of `COc1ccc(C(=O)Nc2nnc(C3CCCCC3)o2)cc1`, the viability at 1 h, 30 µM in data set [1] was 82%. Moreover, in data set [2], the inhibition was determined as 6%.

Take `O=C(Nc1nnc(-c2cccs2)o1)c1ccc(Br)cc1`: the viability at 1 h, 30 µM in data set [1] came to 110%. In addition, the inhibition in data set [2] was found to be 41%.

With `Cc1ccc(C(=O)Nc2nnc(C3CCCCC3)o2)cc1C(F)(F)F`, the viability at 1 h, 30 µM in data set [1] is 139%. Moreover, the Ratio IC50 in data set [3] came out at 1.9.

As to `O=C(Nc1nnc(-c2ccc(F)cc2)o1)c1ccc(-c2ccccc2)cc1`, the viability at 1 h, 30 µM in data set [1] amounted to 114%. Further, the Ratio IC50 in data set [3] came to 2.7.

Take `Cc1ccc(C(=O)Nc2nnc(-c3ccc(F)cc3)o2)cc1C(F)(F)F`: in data set [1], the viability at 1 h, 30 µM worked out at 133%. Further, the Ratio IC50 in data set [3] was determined as 1.9.

With `COc1cccc(C(=O)Nc2nnc(-c3ccc4c(c3)CCCC4)o2)c1`, the viability at 1 h, 30 µM in data set [1] lay in the range of 111 to 124%. Moreover, in data set [3], the Ratio IC50 lay within 0.83 to 8.1.

With `O=C(Nc1nnc(-c2ccc(F)cc2)o1)c1cccc(C(F)(F)F)c1`, the viability at 1 h, 30 µM in data set [1] amounted to 108%. Also, the Ratio IC50 in data set [3] worked out at 5.8.

On to `Cc1ccc(C(=O)Nc2nnc(C3CCCCC3)o2)cc1C`, for which the viability at 1 h, 30 µM in data set [1] was 112%. Also, the Ratio IC50 in data set [3] was determined as 5.4.

Take `Cc1ccc(C(=O)Nc2nnc(-c3ccc4c(c3)OCCO4)o2)cc1C`: the viability at 1 h, 30 µM in data set [1] stood at 113%. In addition, the Ratio IC50 in data set [3] stood at 2.6.

Regarding `CSc1cccc(C(=O)Nc2nnc(C3CCCCC3)o2)c1`, the viability at 1 h, 30 µM in data set [1] fell in the range of 117 to 137%. Moreover, the inhibition in data set [2] fell in the range of 31 to 43%. The Ratio IC50 in data set [3] is > 4.5.

For `O=C(Nc1nnc(-c2ccc(F)cc2)o1)c1cccc(F)c1`, the IC50 in data set [4] worked out at 11 µM. For the same compound, the viability at 1 h, 30 µM in data set [1] is 104%. The inhibition in data set [2] came out at 35%.

Regarding `CCc1ccc(C(=O)Nc2nnc(-c3ccc(F)cc3)o2)cc1`, in data set [1], the viability at 1 h, 30 µM was determined as 95%. Also, the inhibition in data set [2] turned out to be 32%.

For the compound `COc1ccc(C(=O)Nc2nnc(-c3ccc(F)cc3)o2)cc1`, the IC50 in data set [4] came to 13 µM. Moreover, the viability at 1 h, 30 µM in data set [1] worked out at 82%. Besides, the inhibition in data set [2] stood at 20%.

Turning to `COc1cccc(C(=O)Nc2nnc(-c3ccc(F)cc3)o2)c1`, in data set [1], the viability at 1 h, 30 µM was 99%. Also, in data set [2], the inhibition is 23%.

As for `O=C(Nc1nnc(-c2ccc3c(c2)OCCO3)o1)c1cccc(C(F)(F)F)c1`, in data set [1], the viability at 1 h, 30 µM was determined as 116%. In data set [3], the Ratio IC50 amounted to 6.3.

Take `O=C(Nc1nnc(-c2ccc(F)cc2)o1)c1ccc(Cl)cc1`: the viability at 1 h, 30 µM in data set [1] is 84%. For the same compound, the inhibition in data set [2] was determined as 11%.

`Cc1cc(C(=O)Nc2nnc(-c3ccc4c(c3)CCCC4)o2)cc(C(F)(F)F)c1`: the viability at 1 h, 30 µM in data set [1] is 116%. Moreover, the Ratio IC50 in data set [3] was determined as 0.26.

Regarding `O=C(Nc1nnc(-c2ccc3c(c2)CCCC3)o1)c1cccc(F)c1`, the viability at 1 h, 30 µM in data set [1] worked out at 94%. The Ratio IC50 in data set [3] amounted to 4.2.

Turning to `CCc1ccc(C(=O)Nc2nnc(-c3ccc4c(c3)CCCC4)o2)cc1`, the viability at 1 h, 30 µM in data set [1] was determined as 114%. In addition, the Ratio IC50 in data set [3] stood at 1.7.

With `CSc1cccc(C(=O)Nc2nnc(-c3ccc4c(c3)CCCC4)o2)c1`, in data set [1], the viability at 1 h, 30 µM lay within 118 to 137%. In addition, the Ratio IC50 in data set [3] is 5.5 to 10.

With `Cc1ccc(C(=O)Nc2nnc(-c3ccc4c(c3)CCCC4)o2)cc1C(F)(F)F`, in data set [1], the viability at 1 h, 30 µM was 115%. Moreover, the Ratio IC50 in data set [3] came out at 0.5.

Regarding `O=C(Nc1nnc(C2CCCCC2)o1)c1ccc(Br)cc1`, the viability at 1 h, 30 µM in data set [1] was 108%. In data set [3], the Ratio IC50 was determined as 2.9.

On to `O=C(Nc1nnc(-c2ccc3c(c2)CCCC3)o1)c1ccc(F)cc1`, for which, in data set [1], the viability at 1 h, 30 µM was found to be 110%. The Ratio IC50 in data set [3] worked out at 3.7.

On to `CC(C)Oc1ccc(C(=O)Nc2nnc(-c3ccc4c(c3)CCCC4)o2)cc1`, for which the viability at 1 h, 30 µM in data set [1] lay in the range of 124 to 129%. Also, in data set [3], the Ratio IC50 lay within 0.73 to 1.2.

Turning to `COc1cc(C(=O)Nc2nnc(C3CCCCC3)o2)cc(C(F)(F)F)c1`, the viability at 1 h, 30 µM in data set [1] was 113%. Moreover, the Ratio IC50 in data set [3] worked out at 1.9.

Consider `CC(C)Oc1ccc(C(=O)Nc2nnc(C3CCCCC3)o2)cc1`, for which the viability at 1 h, 30 µM in data set [1] was 99%. In addition, in data set [2], the inhibition came out at 35%.

Take `O=C(Nc1nnc(C2CCCCC2)o1)c1ccc(F)cc1`: the 50% inhibitory concentration (IC50) in data set [4] stood at 13 µM. Also, the viability at 1 h, 30 µM in data set [1] is 95%. Moreover, the inhibition in data set [2] was found to be 7%.

Consider `COc1cc(C(=O)Nc2nnc(-c3ccc4c(c3)CCCC4)o2)cc(C(F)(F)F)c1`, for which the viability at 1 h, 30 µM in data set [1] is 121%. Moreover, the Ratio IC50 in data set [3] came to 1.1.

Take `O=C(Nc1nnc(C2CCCCC2)o1)c1cccc(F)c1`: the IC50 in data set [4] came to 11 µM. In data set [1], the viability at 1 h, 30 µM worked out at 87%. For the same compound, in data set [2], the inhibition turned out to be 11%.

With `CSc1cccc(C(=O)Nc2nnc(-c3cccs3)o2)c1`, the viability at 1 h, 30 µM in data set [1] is 110%. In addition, in data set [2], the inhibition is 34%.

With `O=C(Nc1nnc(-c2ccc3c(c2)OCCO3)o1)c1ccccc1`, the viability at 1 h, 30 µM in data set [1] stood at 87%. In data set [2], the inhibition was 24%. The Ratio IC50 in data set [3] was > 1.

Regarding `O=C(Nc1nnc(-c2cccs2)o1)c1ccccc1`, the IC50 in data set [4] stood at 28 µM. For the same compound, the viability at 1 h, 30 µM in data set [1] was 97%. Moreover, in data set [2], the inhibition amounted to 18%.

For the compound `CC(C)Oc1ccc(C(=O)Nc2nnc(-c3ccc4c(c3)OCCO4)o2)cc1`, the viability at 1 h, 30 µM in data set [1] was determined as 160%. The inhibition in data set [2] came out at 39%.

With `O=C(Nc1nnc(C2CCCCC2)o1)c1cccc(-c2ccccc2)c1`, the viability at 1 h, 30 µM in data set [1] was 115%. Also, the Ratio IC50 in data set [3] was 1.

On to `Cc1cc(C(=O)Nc2nnc(C3CCCCC3)o2)cc(C(F)(F)F)c1`, for which the viability at 1 h, 30 µM in data set [1] was 125%. Also, in data set [3], the Ratio IC50 worked out at 2.9.

Turning to `O=C(Nc1nnc(-c2ccc3c(c2)CCCC3)o1)c1ccccc1`, the viability at 1 h, 30 µM in data set [1] lay within 84 to 124%. Further, in data set [3], the Ratio IC50 was in the range of 1.1 to 5.6.

Regarding `O=C(Nc1nnc(C2CCCCC2)o1)c1cccc(C(F)(F)F)c1`, the viability at 1 h, 30 µM in data set [1] is 102%. The Ratio IC50 in data set [3] is > 3.6.

Regarding `CCc1ccc(C(=O)Nc2nnc(C3CCCCC3)o2)cc1`, the viability at 1 h, 30 µM in data set [1] worked out at 119%. Moreover, the inhibition in data set [2] is 44%.

With `COc1ccc(C(=O)Nc2nnc(-c3cccs3)o2)cc1`, in data set [1], the viability at 1 h, 30 µM was 97%. Moreover, the inhibition in data set [2] came to 10%.

As usually defined, the inhibition is the drop in the measured response relative to a control, in per cent. For orientation: IC50 means the concentration at which inhibition is half-maximal.
